# Reference: ChEMBL document CHEMBL2390932, “(+)-Usnic acid enamines with remarkable cicatrizing properties” (Bioorg Med Chem, 2013)
# The source made the active and inactive calls. The calls are words filed in the database; no cut-off is given here.
# Tests used:
# Hathewaya histolytica [1] = test: Inhibition of Clostridium histolyticum collagenase using N-[3-(2-Furyl)acryloyl]-Leu-Gly-Pro-Ala as substrate at 100 ug/ml after 15 mins by spectrophotometric analysis relative to control
# Procedure, shortened: (§1)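 Samples dissolved in DMSO and diluted in 50 mM Tricine buffer (0.4 M NaCl, 0.01 M CaCl2, pH 7.5). Clostridium histolyticum collagenase and sample preincubated 5 min at 25 °C, then incubated 15 min. FALGPA substrate, prepared at 2 mM in the same buffer, was then added. Inhibition given as % with S.E.M.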
# Bos taurus [2] = species: Bos taurus; test: Inhibition of bovine hyaluronidase assessed as sodium hyaluronate conversion to N-acetylglucosamine at 50 ug/ml by spectrophotometric analysis relative to control
# [3] = target: T1, Neutrophil elastase (Homo sapiens) (UniProt P08246); test: Inhibition of human neutrophil elastase assessed as N-methoxysuccinyl-Ala-Ala-Pro-Val p-nitroanilide conversion to p-nitroaniline at 50 ug/ml after 1 hr by spectrophotometric analysis relative to control
# T1 sequence (whole entry): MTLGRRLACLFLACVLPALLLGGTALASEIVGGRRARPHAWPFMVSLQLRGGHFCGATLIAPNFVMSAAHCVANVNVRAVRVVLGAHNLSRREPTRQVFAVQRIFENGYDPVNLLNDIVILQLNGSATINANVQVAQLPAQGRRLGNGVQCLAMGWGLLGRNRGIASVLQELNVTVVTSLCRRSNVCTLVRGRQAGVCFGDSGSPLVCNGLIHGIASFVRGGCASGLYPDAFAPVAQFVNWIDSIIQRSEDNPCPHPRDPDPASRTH
# Procedure, shortened: (§2)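 Sample and human neutrophil elastase (17 mU/ml) mixed in 0.1 M Tris–HCl, pH 7.5, and held 5 min at 25 °C. MeOSuc-Ala-Ala-Pro-Val p-nitroanilide was added and the mixture incubated 1 h at 37 °C. Reaction stopped with soybean trypsin inhibitor (1 mg/ml); p-nitroaniline absorbance read immediately. Inhibition given as % with S.E.M.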
# Hathewaya histolytica [4] = test: Inhibition of Clostridium histolyticum collagenase using N-[3-(2-Furyl)acryloyl]-Leu-Gly-Pro-Ala as substrate at 50 ug/ml after 15 mins by spectrophotometric analysis relative to control; procedure, shortened: as §1
# Bos taurus [5] = species: Bos taurus; test: Inhibition of bovine hyaluronidase assessed as sodium hyaluronate conversion to N-acetylglucosamine at 100 ug/ml by spectrophotometric analysis relative to control
# [6] = target: T1, Neutrophil elastase (Homo sapiens); test: Inhibition of human neutrophil elastase assessed as N-methoxysuccinyl-Ala-Ala-Pro-Val p-nitroanilide conversion to p-nitroaniline at 100 ug/ml after 1 hr by spectrophotometric analysis relative to control; procedure, shortened: as §2
# A-431 = test: Cytotoxicity against human A431 cells after 24 hrs by neutral red dye uptake assay; type: functional, cell-based; conditions: A-431, 24 h
# Procedure, shortened: (§3)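 Cells kept in DMEM with 10% FBS at 37 °C, 5% CO2. Seeded at 20,000 cells/well, grown 24 h, then exposed 24 h to a concentration series. Neutral red (0.05%) added for 3 h at 37 °C, dye extracted with 1% acetic acid in 50% ethanol, absorbance read at 540 nm. IC50, IC05 and 95% confidence intervals derived from a downhill logistic curve fit.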
# HaCaT [7] = test: Wound healing activity in human HaCaT cells assessed as wound closure rate at 1.7 ug/mL after 24 hrs by inverted microscopic analysis; type: functional, cell-based
# Procedure, shortened: (§4)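 Confluent HaCaT monolayers scratched with a pipette tip, washed, re-fed with medium and exposed to compound for 24 h; 20% (v/v) platelet lysate served as positive control. Cells fixed in 3.7% formaldehyde and stained with 0.1% toluidine blue. Wound width measured by inverted microscope with camera at 0 and 24 h; closure taken as the width difference. Results expressed relative to control mean (100%), two independent experiments, n = 20 each.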
# HaCaT [8] = test: Wound healing activity in human HaCaT cells assessed as wound closure rate at 2.5 ug/mL after 24 hrs by inverted microscopic analysis; type: functional, cell-based; procedure, shortened: as §4
# HaCaT [9] = test: Wound healing activity in human HaCaT cells assessed as wound closure rate at 2.1 ug/mL after 24 hrs by inverted microscopic analysis; type: functional, cell-based; procedure, shortened: as §4
# HaCaT [10] = test: Wound healing activity in human HaCaT cells assessed as wound closure rate at 2 ug/mL after 24 hrs by inverted microscopic analysis; type: functional, cell-based; procedure, shortened: as §4
# HaCaT [11] = test: Wound healing activity in human HaCaT cells assessed as wound closure rate at 2.2 ug/mL after 24 hrs by inverted microscopic analysis; type: functional, cell-based; procedure, shortened: as §4
# HaCaT [12] = test: Wound healing activity in human HaCaT cells assessed as wound closure rate at 5 uM after 24 hrs by inverted microscopic analysis; type: functional, cell-based; procedure, shortened: as §4
# HaCaT [13] = test: Cytotoxicity against human HaCaT cells after 24 hrs by neutral red dye uptake assay; type: cell-based; conditions: for IC50: Homo sapiens, HaCaT; for IC05: human, hacat; procedure, shortened: as §3
# Mus musculus [14] = test: Wound healing activity in Swiss albino mouse circular excision wound model assessed as wound contraction applied topically qd measured on the same day relative to control; type: functional; parameters: concentration or dose not given beside the values
# Mus musculus [15] = test: Wound healing activity in Swiss albino mouse circular excision wound model assessed as wound contraction applied topically qd after 4 days relative to control; type: functional; parameters: concentration or dose not given beside the values
# Mus musculus [16] = test: Wound healing activity in Swiss albino mouse circular excision wound model assessed as wound contraction applied topically qd after 6 days (reference value: 3.41%); type: functional
# Mus musculus [17] = test: Wound healing activity in Swiss albino mouse circular excision wound model assessed as hydroxyproline content in skin applied topically qd after 7 days by spectrophotometric analysis; type: functional
# Procedure, shortened: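 Skin from ointment-treated mouse wounds (7 days) dried at 60–70 °C to constant weight, then hydrolyzed in 6 N HCl for 3 h at 130 °C. Hydrolysate neutralized to pH 7, oxidized with chloramine T and reacted with Ehrlich reagent at 60 °C. Read at 557 nm and reported as mg/g with S.E.M.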
# Rattus norvegicus = test: Wound healing activity in Sprague-Dawley rat linear incision wound model assessed as tensile strength of wound applied topically qd for 9 days measured on day 10 by tensiometer (reference value: 10.6%); type: functional
# Mus musculus [18] = test: Wound healing activity in Swiss albino mouse circular excision wound model assessed as wound contraction applied topically qd after 8 days (reference value: 2.18%); type: functional
# Mus musculus [19] = test: Wound healing activity in Swiss albino mouse circular excision wound model assessed as wound contraction applied topically qd after 10 days (reference value: 6.29%); type: functional
# Mus musculus [20] = test: Wound healing activity in Swiss albino mouse circular excision wound model assessed as wound contraction applied topically qd after 2 days relative to control; type: functional; parameters: concentration or dose not given beside the values
Compound,inhibition (Hathewaya histolytica [1]) [%],inhibition (Bos taurus [2]) [%],inhibition [3] [%],inhibition (Hathewaya histolytica [4]) [%],inhibition (Bos taurus [5]) [%],inhibition [6] [%],Activity (HaCaT [7]),Activity (HaCaT [8]),Activity (HaCaT [9]),Activity (HaCaT [10]),Activity (HaCaT [11]),Activity (HaCaT [12]),IC50 (HaCaT [13]) [µg/mL],IC05 (HaCaT [13]) [µg/mL],Activity (Mus musculus [14]) [%],Activity (Mus musculus [15]) [%],Activity (Mus musculus [16]) [%],Activity (Mus musculus [17]) [mg/g],Activity (Rattus norvegicus) [%],Activity (Mus musculus [18]) [%],other results
CC(=O)c1c(O)c(C)c(O)c2c1OC1=CC(=O)/C(=C(/C)N)C(=O)[C@@]12C,33.1,35.3,13.3,20.7,41.9,15.3,–,–,–,–,–,–,–,–,–,–,–,–,–,–,–
CC(=O)c1c(O)c(C)c(O)c2c1OC1=CC(=O)/C(=C(/C)N[C@@H](Cc3ccc(O)cc3)C(=O)O)C(=O)[C@@]12C,–,–,–,–,–,–,Active,Active,Active,Active,Active,Active,13,1.3,–,–,–,–,–,–,IC50 (A-431): 36 µg/mL
CC(=O)c1c(O)c(C)c(O)c2c1OC1=CC(=O)/C(=C(/C)NCCS)C(=O)[C@@]12C,27.3,10.2,15.3,19.5,15.6,20.4,Active,Active,Active,Active,Active,Active,155,43,19.46,13.74,10.25,39.8,35.2,4.42,Activity (Mus musculus [19]): 1.39%; Activity (Mus musculus [20]): 16.41%
CC(=O)c1c(O)c(C)c(O)c2c1OC1=CC(=O)/C(=C(/C)NCCSSCCN/C(C)=C3\C(=O)C=C4Oc5c(C(C)=O)c(O)c(C)c(O)c5[C@@]4(C)C3=O)C(=O)[C@@]12C,29.3,10,21.3,20.8,18.3,30.1,–,–,–,–,–,–,–,–,19.25,15.92,12.48,20.4,15.91,6.48,Activity (Mus musculus [19]): 2.96%; Activity (Mus musculus [20]): 17.95%
O=C(OC[C@H]1O[C@@H](OC(=O)c2cc(O)c(O)c(OC(=O)c3cc(O)c(O)c(O)c3)c2)[C@H](OC(=O)c2cc(O)c(O)c(OC(=O)c3cc(O)c(O)c(O)c3)c2)[C@@H](OC(=O)c2cc(O)c(O)c(OC(=O)c3cc(O)c(O)c(O)c3)c2)[C@@H]1OC(=O)c1cc(O)c(O)c(OC(=O)c2cc(O)c(O)c(O)c2)c1)c1cc(O)c(O)c(OC(=O)c2cc(O)c(O)c(O)c2)c1,–,–,–,–,76.3,–,–,–,–,–,–,–,–,–,–,–,–,–,–,–,–
CC(=O)c1c(O)c(C)c(O)c2c1OC1=CC(=O)/C(=C(/C)NCCS(=O)(=O)O)C(=O)[C@@]12C,–,–,–,–,–,–,Active,Active,Active,Active,Active,Active,47,–,19.33,14.52,11.42,30.8,29.3,5.04,Activity (Mus musculus [19]): 2.29%; Activity (Mus musculus [20]): 17.74%
CC(=O)c1c(O)c(C)c(O)c2c1OC1=CC(=O)/C(=C(/C)N[C@@H](CCCNC(=N)N)C(=O)O)C(=O)[C@@]12C,–,–,–,–,–,–,–,–,–,–,–,–,163,16,–,–,–,–,–,–,–
